Measured values: ChEMBL document CHEMBL1141607, “Design, synthesis, and in vitro photodynamic activities of benzochloroporphyrin derivatives as tumor photosensitizers” (Bioorg Med Chem Lett, 2008)
≈ marks a conversion by molar mass, not a printed value. Calls of active or inactive are those of the source. The calls are words filed in the database; no cut-off is given here.

Assays:
Bel-7402 [1] = assay: Cytotoxicity against human BEL-7402 cells assessed as photo-induced growth inhibition upto 2.5 ug/mL after 24 hrs in dark by MTT assay; format: functional; set-up: scale not given: the % may be the effect or the level left
In short: (§1)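 Human hepatoma BEL-7402 cells were incubated with compound (0.03125–2.5 µg/mL) in the dark for 24 h at 37 °C. Cells in the light arm were then irradiated with a 670 nm laser at 10 J/cm² (56 mW/cm² for 3 min); dark-arm cells were not irradiated. Cells were then incubated for 24 h at 37 °C and survival was read by MTT in triplicate. IC50 was reported with 95% confidence limits.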

Bel-7402 [2] = assay: Cytotoxicity against human BEL-7402 cells assessed as photo-induced growth inhibition after 24 hrs in dark by MTT assay; format: functional, cell-based; conditions: Bel-7402, 24 h; in short: as §1
Bel-7402 [3] = assay: Induction of apoptosis in human BEL-7402 cells […] by methyl green-pyronin staining method; format: functional, cell-based

## CCC1=C(C)c2cc3[nH]c(cc4nc(c(C(=O)OC)c5[nH]c(cc1n2)c(C)c5C(=O)OC)C(CCC(=O)OC)=C4C)[C@@]1(C)C3=CC=C(C(=O)OC)[C@H]1C(=O)OC
Bel-7402 [1]
  Activity: >92%
Bel-7402 [2]
  IC50: 0.27 µg/mL (≈ 0.353 µM)

## CCC1=C(C)c2cc3[nH]c(cc4nc(c(C)c5[nH]c(cc1n2)c(C)c5C(=O)OC)C(CCC(=O)OC)=C4C)[C@@]1(C)C3=CC=C(C(=O)OC)[C@H]1C(=O)OC
Bel-7402 [1]
  Activity: >92%
Bel-7402 [2]
  IC50: 0.47 µg/mL (≈ 0.652 µM)

## CCC1=C(C)c2cc3[nH]c(cc4nc(c5c6[nH]c(cc1n2)c(C)c6C(=O)C5C(=O)OC)C(CCC(=O)OC)=C4C)[C@@]1(C)C3=CC=C(C(=O)OC)[C@H]1C(=O)OC (some centres undefined)
Bel-7402 [1]
  Activity: >92%
Bel-7402 [2]
  IC50: 0.26 µg/mL (≈ 0.348 µM)
Bel-7402 [3]
  Activity: Active

## CCC1=C(C)c2cc3[nH]c(cc4nc(c(CC(=O)OC)c5[nH]c(cc1n2)c(C)c5C(=O)OC)C(CCC(=O)OC)=C4C)[C@@]1(C)C3=CC=C(C(=O)OC)[C@H]1C(=O)OC
Bel-7402 [1]
  Activity: >92%
Bel-7402 [2]
  IC50: 1.32 µg/mL (≈ 1.69 µM)
